Data taken from ChEMBL document CHEMBL5653631, “A Potent and Selective ULK1 Inhibitor Suppresses Autophagy and Sensitizes Cancer Cells to Nutrient Stress” (iScience, 2018).

Key:
[1] = target: Tyrosine-protein kinase Fgr (Homo sapiens) (UniProt P09769); experiment: Inhibition of human recombinant FGR at 40 nM related to control ULK1
[2] = target: T1, Tyrosine-protein kinase JAK3 (Homo sapiens) (UniProt P52333); experiment: Inhibition of human recombinant JAK3 at 40 nM in presence of ATP by radiometric assay relative to control
T1 sequence (whole entry): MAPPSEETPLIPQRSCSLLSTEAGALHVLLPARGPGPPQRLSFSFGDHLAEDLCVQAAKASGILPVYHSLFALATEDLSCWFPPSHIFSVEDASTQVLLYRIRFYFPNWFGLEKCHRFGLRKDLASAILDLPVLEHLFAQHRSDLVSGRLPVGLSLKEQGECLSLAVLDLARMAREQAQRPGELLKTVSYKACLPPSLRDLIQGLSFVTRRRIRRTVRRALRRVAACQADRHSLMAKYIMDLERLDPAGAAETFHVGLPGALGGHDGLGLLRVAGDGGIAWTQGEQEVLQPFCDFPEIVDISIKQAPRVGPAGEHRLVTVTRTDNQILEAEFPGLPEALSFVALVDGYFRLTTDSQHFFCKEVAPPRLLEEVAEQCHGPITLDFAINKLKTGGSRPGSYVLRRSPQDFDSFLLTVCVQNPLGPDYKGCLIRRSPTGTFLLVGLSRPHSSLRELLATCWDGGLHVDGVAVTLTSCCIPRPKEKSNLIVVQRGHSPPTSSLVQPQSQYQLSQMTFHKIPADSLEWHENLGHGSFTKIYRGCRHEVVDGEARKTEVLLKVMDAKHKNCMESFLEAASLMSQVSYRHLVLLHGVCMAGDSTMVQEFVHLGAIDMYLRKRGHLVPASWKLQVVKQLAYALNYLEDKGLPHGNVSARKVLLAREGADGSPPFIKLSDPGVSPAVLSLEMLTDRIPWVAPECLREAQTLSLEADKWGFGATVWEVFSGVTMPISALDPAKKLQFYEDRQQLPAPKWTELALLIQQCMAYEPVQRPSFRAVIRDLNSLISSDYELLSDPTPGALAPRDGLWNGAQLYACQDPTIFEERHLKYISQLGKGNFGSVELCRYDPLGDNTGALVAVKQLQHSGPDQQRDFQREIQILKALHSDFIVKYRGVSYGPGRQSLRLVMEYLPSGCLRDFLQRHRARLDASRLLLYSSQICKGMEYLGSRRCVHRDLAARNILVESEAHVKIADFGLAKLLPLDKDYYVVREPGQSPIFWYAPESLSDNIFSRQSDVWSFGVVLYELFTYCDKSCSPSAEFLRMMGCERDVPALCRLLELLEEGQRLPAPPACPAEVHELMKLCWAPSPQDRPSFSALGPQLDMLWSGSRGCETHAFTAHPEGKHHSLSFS

[3] = target: T2, cGMP-dependent protein kinase 2 (Homo sapiens) (UniProt Q13237); experiment: Inhibition of human recombinant PKG2 at 40 nM related to control ULK1
T2 sequence (whole entry): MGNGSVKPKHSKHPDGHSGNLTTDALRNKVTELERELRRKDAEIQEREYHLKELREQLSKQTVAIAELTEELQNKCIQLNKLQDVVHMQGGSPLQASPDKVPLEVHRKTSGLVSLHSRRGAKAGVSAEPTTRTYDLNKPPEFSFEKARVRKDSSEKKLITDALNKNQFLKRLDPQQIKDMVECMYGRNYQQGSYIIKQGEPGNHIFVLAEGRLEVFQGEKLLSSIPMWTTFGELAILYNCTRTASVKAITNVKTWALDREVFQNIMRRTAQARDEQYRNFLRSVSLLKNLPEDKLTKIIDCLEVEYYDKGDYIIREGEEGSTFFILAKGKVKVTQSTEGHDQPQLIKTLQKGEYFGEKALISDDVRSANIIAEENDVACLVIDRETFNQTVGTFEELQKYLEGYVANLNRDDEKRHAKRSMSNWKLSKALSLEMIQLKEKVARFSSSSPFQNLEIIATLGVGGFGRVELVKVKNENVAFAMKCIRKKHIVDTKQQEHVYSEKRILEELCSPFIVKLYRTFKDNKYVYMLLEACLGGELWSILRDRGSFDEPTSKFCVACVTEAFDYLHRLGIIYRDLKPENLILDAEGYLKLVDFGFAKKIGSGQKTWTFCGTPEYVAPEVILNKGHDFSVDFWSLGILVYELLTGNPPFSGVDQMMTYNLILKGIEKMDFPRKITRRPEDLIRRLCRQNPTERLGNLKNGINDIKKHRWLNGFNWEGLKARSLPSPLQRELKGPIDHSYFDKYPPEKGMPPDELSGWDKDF

[4] = target: 5'-AMP-activated protein kinase catalytic subunit alpha-1 (Homo sapiens) (UniProt Q13131); experiment: Inhibition of human recombinant AMPKa1 at 40 nM in presence of ATP by radiometric assay relative to control
Chain of 5'-AMP-activated protein kinase catalytic subunit alpha-1 (Homo sapiens) (Q13131 whole entry, looked up): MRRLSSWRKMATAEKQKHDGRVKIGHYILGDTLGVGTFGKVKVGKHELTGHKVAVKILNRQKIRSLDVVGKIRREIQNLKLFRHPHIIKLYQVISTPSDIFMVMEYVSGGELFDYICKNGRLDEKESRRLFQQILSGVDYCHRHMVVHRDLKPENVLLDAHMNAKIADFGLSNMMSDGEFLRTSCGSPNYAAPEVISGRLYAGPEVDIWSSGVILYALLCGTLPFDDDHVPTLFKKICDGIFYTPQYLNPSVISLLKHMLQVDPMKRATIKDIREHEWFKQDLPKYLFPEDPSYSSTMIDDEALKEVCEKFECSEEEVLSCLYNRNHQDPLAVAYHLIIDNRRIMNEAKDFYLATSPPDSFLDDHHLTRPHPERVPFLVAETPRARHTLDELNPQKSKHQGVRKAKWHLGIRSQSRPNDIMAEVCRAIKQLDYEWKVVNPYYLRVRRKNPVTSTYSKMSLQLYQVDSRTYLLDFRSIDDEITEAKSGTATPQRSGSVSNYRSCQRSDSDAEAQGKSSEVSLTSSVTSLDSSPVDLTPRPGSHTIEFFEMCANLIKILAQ
How it was run: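 Panel of 327 recombinant human kinases, each assayed in vitro by radiometric activity assay in duplicate at a single inhibitor concentration per compound, chosen with reference to its ULK1 inhibition. Activity remaining was expressed as percent of vehicle control, and percent inhibition was calculated as 100 minus percent activity remaining.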

[5] = target: Serine/threonine-protein kinase/endoribonuclease IRE1 (Homo sapiens) (UniProt O75460); experiment: Inhibition of human recombinant IRE1 at 40 nM related to control ULK1
Chain of Serine/threonine-protein kinase/endoribonuclease IRE1 (Homo sapiens) (O75460 19-977 limits assumed): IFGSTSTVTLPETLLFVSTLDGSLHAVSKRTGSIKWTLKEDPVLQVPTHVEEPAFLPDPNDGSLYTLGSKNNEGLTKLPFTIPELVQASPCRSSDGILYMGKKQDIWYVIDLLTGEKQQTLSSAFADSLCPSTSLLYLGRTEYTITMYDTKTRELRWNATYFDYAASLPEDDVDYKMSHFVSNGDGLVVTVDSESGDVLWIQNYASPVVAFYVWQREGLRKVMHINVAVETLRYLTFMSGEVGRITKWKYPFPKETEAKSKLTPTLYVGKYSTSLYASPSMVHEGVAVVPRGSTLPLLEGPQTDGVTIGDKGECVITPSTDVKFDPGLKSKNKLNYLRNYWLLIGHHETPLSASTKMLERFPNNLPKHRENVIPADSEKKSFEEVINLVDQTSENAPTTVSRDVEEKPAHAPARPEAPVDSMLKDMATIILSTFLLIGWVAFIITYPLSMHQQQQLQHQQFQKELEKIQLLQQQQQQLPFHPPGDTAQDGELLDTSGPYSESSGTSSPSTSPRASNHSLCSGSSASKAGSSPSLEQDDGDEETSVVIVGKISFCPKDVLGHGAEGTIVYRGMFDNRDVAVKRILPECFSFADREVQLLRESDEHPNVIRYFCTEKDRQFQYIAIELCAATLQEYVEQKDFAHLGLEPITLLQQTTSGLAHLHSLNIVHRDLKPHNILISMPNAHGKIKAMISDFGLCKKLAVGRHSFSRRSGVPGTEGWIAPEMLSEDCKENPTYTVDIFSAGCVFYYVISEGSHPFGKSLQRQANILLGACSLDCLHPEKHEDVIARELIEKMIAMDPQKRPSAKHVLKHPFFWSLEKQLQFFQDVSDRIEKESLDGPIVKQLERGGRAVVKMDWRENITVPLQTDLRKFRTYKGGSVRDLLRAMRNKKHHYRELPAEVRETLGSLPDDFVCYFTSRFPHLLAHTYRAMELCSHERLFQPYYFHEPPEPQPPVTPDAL

[6] = target: Serine/threonine-protein kinase pim-1 (Homo sapiens) (UniProt P11309); experiment: Inhibition of human recombinant PIM1 at 15 nM in presence of ATP by radiometric assay relative to control
Chain of Serine/threonine-protein kinase pim-1 (Homo sapiens) (P11309 whole entry, looked up): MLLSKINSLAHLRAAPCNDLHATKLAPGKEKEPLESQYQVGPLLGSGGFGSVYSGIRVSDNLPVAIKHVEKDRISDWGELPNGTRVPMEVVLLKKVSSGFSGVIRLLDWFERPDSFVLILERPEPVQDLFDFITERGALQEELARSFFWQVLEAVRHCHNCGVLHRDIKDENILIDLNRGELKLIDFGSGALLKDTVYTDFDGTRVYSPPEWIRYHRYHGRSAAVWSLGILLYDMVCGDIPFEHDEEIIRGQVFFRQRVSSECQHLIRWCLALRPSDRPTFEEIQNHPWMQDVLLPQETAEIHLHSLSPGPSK

[7] = species on record: Homo sapiens; experiment: Inhibition of human recombinant KHS1 at 15 nM related to control ULK1
[8] = target: Tyrosine-protein kinase Fgr (Homo sapiens) (UniProt P09769); experiment: Inhibition of human recombinant FGR at 500 nM related to control ULK1
[9] = target: SRSF protein kinase 2 (Homo sapiens) (UniProt P78362); experiment: Inhibition of human recombinant SRPK2 at 500 nM in presence of ATP by radiometric assay relative to control
Chain of SRSF protein kinase 2 (Homo sapiens) (P78362 whole entry, looked up): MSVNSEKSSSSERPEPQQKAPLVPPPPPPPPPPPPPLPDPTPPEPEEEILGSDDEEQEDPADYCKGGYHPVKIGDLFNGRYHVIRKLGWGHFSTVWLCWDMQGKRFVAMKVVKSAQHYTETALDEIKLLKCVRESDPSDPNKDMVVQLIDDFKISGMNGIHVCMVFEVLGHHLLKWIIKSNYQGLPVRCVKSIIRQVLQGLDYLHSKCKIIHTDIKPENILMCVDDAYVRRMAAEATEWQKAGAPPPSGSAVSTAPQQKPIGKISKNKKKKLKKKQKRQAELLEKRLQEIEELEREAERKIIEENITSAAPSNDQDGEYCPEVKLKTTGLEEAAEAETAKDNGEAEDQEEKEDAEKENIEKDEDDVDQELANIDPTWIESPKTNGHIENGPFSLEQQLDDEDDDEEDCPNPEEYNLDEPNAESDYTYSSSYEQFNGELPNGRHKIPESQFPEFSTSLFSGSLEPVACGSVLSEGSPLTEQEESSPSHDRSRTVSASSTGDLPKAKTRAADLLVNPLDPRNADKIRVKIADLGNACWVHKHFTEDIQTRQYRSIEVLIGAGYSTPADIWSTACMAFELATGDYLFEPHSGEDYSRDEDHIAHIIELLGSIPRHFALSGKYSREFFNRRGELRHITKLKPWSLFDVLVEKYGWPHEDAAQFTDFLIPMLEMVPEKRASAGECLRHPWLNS

[10] = target: Receptor-type tyrosine-protein kinase FLT3 (Homo sapiens) (UniProt P36888); experiment: Inhibition of human recombinant FLT3 at 500 nM related to control ULK1
Chain of Receptor-type tyrosine-protein kinase FLT3 (Homo sapiens) (P36888 whole entry): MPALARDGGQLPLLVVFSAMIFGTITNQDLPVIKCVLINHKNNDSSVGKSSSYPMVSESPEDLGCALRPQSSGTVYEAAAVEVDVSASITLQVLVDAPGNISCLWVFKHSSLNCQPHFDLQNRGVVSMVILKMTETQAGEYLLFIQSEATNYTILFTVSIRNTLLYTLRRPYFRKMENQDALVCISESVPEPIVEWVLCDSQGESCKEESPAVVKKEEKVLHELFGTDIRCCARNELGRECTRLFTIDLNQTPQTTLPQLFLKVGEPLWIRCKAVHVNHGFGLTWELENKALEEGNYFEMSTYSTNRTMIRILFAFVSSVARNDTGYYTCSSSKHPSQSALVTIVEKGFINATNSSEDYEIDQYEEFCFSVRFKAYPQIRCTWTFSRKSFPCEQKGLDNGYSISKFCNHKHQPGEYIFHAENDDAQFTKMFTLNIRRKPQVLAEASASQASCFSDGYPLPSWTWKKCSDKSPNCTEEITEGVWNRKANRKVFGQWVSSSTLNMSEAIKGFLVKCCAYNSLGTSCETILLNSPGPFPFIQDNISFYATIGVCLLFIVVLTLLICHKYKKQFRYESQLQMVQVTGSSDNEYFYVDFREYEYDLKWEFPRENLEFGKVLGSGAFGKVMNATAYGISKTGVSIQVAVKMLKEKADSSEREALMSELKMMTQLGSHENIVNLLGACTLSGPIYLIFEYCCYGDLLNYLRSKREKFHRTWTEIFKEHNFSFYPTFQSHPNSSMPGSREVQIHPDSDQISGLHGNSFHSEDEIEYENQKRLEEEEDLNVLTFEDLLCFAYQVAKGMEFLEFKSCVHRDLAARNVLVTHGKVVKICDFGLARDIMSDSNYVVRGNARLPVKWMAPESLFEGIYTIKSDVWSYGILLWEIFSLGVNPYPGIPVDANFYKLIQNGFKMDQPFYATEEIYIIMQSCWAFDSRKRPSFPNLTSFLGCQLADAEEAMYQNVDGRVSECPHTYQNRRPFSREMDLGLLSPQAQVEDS

[11] = target: T3, Testis-specific serine/threonine-protein kinase 2 (Homo sapiens) (UniProt Q96PF2); experiment: Inhibition of human recombinant TSSK2 at 500 nM related to control ULK1
T3 sequence (whole entry): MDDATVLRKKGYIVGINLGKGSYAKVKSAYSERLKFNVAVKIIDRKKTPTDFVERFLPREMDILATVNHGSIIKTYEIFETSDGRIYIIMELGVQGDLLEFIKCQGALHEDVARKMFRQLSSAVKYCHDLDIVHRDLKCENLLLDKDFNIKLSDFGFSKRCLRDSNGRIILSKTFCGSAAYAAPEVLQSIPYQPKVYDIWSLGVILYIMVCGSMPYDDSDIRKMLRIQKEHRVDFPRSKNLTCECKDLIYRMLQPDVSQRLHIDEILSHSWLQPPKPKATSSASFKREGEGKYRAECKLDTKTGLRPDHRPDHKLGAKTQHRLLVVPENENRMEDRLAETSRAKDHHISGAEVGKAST

Chain of Tyrosine-protein kinase Fgr (Homo sapiens) (P09769 2-529 limits assumed): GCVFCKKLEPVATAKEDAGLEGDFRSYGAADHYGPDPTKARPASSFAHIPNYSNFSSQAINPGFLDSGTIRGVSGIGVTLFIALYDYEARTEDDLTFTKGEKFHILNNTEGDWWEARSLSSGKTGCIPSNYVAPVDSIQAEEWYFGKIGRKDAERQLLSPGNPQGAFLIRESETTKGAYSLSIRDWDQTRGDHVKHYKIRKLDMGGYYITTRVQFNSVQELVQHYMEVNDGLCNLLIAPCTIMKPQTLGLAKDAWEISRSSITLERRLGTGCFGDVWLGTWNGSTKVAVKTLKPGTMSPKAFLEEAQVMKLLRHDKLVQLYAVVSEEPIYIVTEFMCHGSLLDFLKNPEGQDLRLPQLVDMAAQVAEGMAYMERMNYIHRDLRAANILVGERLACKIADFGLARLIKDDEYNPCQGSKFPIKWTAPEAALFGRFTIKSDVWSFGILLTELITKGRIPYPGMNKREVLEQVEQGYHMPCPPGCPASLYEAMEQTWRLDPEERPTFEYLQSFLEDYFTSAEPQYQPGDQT

**Q.** With `O=C(N[C@@H](C1CC1)C(F)(F)F)c1cc(-c2cnn3cc(-c4ccc(F)cc4)cnc23)cs1` as the compound, how does the fold change (FC) [1] read?
**A.** 0.05

**Q.** And the inhibition [2]?
**A.** 0%

**Q.** What about the fold change (FC) [3] of the same compound?
**A.** 0.01

**Q.** And the inhibition [4]?
**A.** 8%

**Q.** What about the fold change (FC) [5] of the same compound?
**A.** 0

**Q.** With `CC(C)[C@H](NC(=O)c1cc(-c2cnn3cc(-c4ccc(OCCN5CCCCC5)cc4)cnc23)cs1)C(F)(F)F` as the compound, how does the inhibition [6] read?
**A.** 14%

**Q.** And the fold change (FC) [7]?
**A.** 0.16

**Q.** With `CNC(=O)c1ccccc1Oc1nc(Nc2cc(OC)c(OC)c(OC)c2)ncc1Br` as the compound, how does the fold change (FC) [8] read?
**A.** 0.11

**Q.** And the inhibition [9]?
**A.** 5%

**Q.** And the fold change (FC) [10]?
**A.** 0.77

**Q.** What about the fold change (FC) [11] of the same compound?
**A.** 0.03
